# Laboratory results published in ChEMBL document CHEMBL4425098, “Thiolactomycin-Based Inhibitors of Bacterial β-Ketoacyl-ACP Synthases with in Vivo Activity” (J Med Chem, 2016).
# Active and inactive are the calls of the source. The rule behind the calls is not given here.
# Key:
# Staphylococcus aureus [1] = assay: Antibacterial activity against methicillin-resistant Staphylococcus aureus BAA 1762 after 18 to 24 hrs by Alamar blue dye-based colorimetric assay; format: functional
# [2] = system: Mycobacterium tuberculosis; assay: Antibacterial activity against Mycobacterium tuberculosis H37Rv after 6 days by Alamar blue dye-based colorimetric assay; format: functional; conditions: 144 h
# Summary of the method: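 M. tuberculosis H37Rv grown to early-mid log phase in Middlebrook 7H9 with 10% OADC and 0.05% Tween 80, added to 1:2 serial compound dilutions, and grown for 6 days at 37°C. Alamar blue then added for a further 24 h. MIC taken as the concentration preventing visible growth and Alamar blue reduction in all replicates.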
# Klebsiella pneumoniae = assay: Antibacterial activity against Klebsiella pneumoniae KPC2ST258 infected in Swiss Webster mouse assessed as survival time at 100 mg/kg, sc administered 1, 12 and 24 hrs post infection measured every 12 hrs for 7 days; format: functional
# Summary of the method: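 K. pneumoniae KPC2ST258 was given IP as 5×10⁶ cfu in BHI broth. Drugs in saline/PEG400/ethanol (40/20/40) were injected SC at 100 mg/kg/inj at 1, 12 and 24 h post infection. Mice were checked every 12 h for 7 days, n=8–10 per group. Average survival time was compared with vehicle by one-tailed t test.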
# [3] = biological target: 3-oxoacyl-[acyl-carrier-protein] synthase 2 (Staphylococcus aureus, UniProt Q5TKS0, C165Q); assay: Binding affinity to Staphylococcus aureus FabF C165Q mutant expressed in Escherichia coli BL21 (DE3) PlysS cells by intrinsic tryptophan fluorescence quenching-based fluorimetric method
# Summary of the method: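 Kd by quenching of intrinsic tryptophan fluorescence (excitation 280 nm, emission 337 nm). Inhibitor stocks in DMSO or buffer were titrated into 1 μM His-tag-purified enzyme in 50 mM Tris-HCl, 150 mM NaCl, 1 mM DTT, pH 8.5. mtFabB was expressed in M. smegmatis MC²155; saFabF was expressed in E. coli BL21(DE3) pLysS.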
# Staphylococcus aureus [4] = assay: Antibacterial activity against methicillin-resistant Staphylococcus aureus BAA 1762 infected in Swiss Webster mouse assessed as increase in survival rate at 100 mg/kg, sc administered 1 and 25 hrs post infection measured twice a day for 5 days relative to vehicle-treated control; format: functional, organism-based
# Summary of the method: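 Mice made neutropenic with cyclophosphamide 4 days and 1 day before infection. MRSA BAA 1762 was given IP as 0.5 mL of 5×10⁷ cells/mL in BHI. Analogues in water/ethanol, or vancomycin in water, were dosed SC at 100 mg/kg/inj at 1 and 25 h post infection. Survival was checked every 12 h for 5 days, n=6–7 per group. Average survival time was compared with vehicle by one-tailed t test.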
# [5] = system: Burkholderia pseudomallei; assay: Antibacterial activity against Burkholderia pseudomallei after 18 to 24 hrs by Alamar blue dye-based colorimetric assay; format: functional
# [6] = system: Mycobacterium tuberculosis; assay: Binding affinity to Mycobacterium tuberculosis wild type FabB expressed in Mycobacterium smegmatis MC2 155 by WaterLOGSY-based competition assay
# Yersinia pestis = assay: Antibacterial activity against Yersinia pestis A1122 after 18 to 24 hrs by Alamar blue dye-based colorimetric assay; format: functional
# Francisella tularensis = assay: Antibacterial activity against Francisella tularensis LVS after 18 to 24 hrs by Alamar blue dye-based colorimetric assay; format: functional
# THP-1 = assay: Cytotoxicity against human THP1 cells at < 100 ug/ml after 2 days by Alamar blue assay; format: cell-based; conditions: thp-1, 48 h
# [7] = biological target: T1, 3-oxoacyl-[acyl-carrier-protein] synthase 2 (Staphylococcus aureus, UniProt Q5TKS0); assay: Binding affinity to Staphylococcus aureus wild type FabF expressed in Escherichia coli BL21 (DE3) PlysS cells by intrinsic tryptophan fluorescence quenching-based fluorimetric method
# T1 sequence (Q5TKS0 whole entry): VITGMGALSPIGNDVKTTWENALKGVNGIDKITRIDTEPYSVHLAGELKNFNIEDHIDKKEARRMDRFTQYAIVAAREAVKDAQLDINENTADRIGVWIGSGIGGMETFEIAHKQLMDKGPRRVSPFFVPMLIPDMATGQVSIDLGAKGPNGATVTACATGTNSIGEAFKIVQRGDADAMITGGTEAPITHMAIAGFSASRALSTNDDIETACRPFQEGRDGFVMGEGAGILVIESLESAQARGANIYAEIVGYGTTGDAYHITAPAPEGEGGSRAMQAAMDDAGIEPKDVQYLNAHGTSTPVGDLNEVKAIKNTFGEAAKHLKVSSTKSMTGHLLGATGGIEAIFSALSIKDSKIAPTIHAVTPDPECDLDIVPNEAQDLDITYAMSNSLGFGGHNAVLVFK
# Staphylococcus aureus [8] = assay: Antibacterial activity against methicillin-sensitive Staphylococcus aureus RN4220 after 18 to 24 hrs by Alamar blue dye-based colorimetric assay; format: functional
# Summary of the method: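 Two-fold serial dilutions from 512 down to 0.25 μg/mL in CAMHB (microbroth dilution); incubated 37 °C for 18–24 h, then Alamar Blue added for a further 4 h. Absorbance read at 570 and 600 nm; percent growth reduction plotted against concentration, MIC90 from non-linear regression; growth and MICs confirmed by optical density.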
smiles,measurement,setting,value
C=C/C(C)=C/[C@@]1(C)SC(=O)C(C)=C1O [THIOLACTOMYCIN],MIC90,Staphylococcus aureus [1],75 µg/mL
same,MIC90,[2],3.1 µg/mL
same,MSD,Klebsiella pneumoniae,3.25 days
same,Kd,[3],88 µM
same,Activity,Staphylococcus aureus [4],Active
same,MIC,[5],8 µg/mL
same,Activity,[6],inactive
same,MIC90,Yersinia pestis,8 µg/mL
same,MIC90,Francisella tularensis,2.8 µg/mL
same,Activity,THP-1,Non-Toxic
same,Kd,[7],107 µM
same,MIC90,Staphylococcus aureus [8],75 µg/mL
